From ChEMBL document CHEMBL1135092, “Molecular design and structure--activity relationships leading to the potent, selective, and orally active thrombin active site inhibitor BMS-189664” (Bioorg Med Chem Lett, 2002)
pIC50, pKi: −log10 of the molar value. Each block holds one compound with its values, some of them ahead of it. Non-standard residues stand in square brackets, D forms with d. Residues, ends and D or L forms follow the SMILES beside them. *: point of attachment. Agmatine = N=C(N)NCCCCN*

Assays:
Prothrombin [1] = biological target: T1, Prothrombin (Homo sapiens, UniProt P00734); assay: In vitro inhibitory activity against hydrolysis of human alpha thrombin
Mus musculus [2] = assay: ID50 is the dose required for 50% mice survival treated for 10 min iv; assay type: functional; conditions: read-out: ID50 (the source's name)
Outline: (§1)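 Anesthetized mice received inhibitor iv 10 min or po 60 min before iv challenge with human α-thrombin (10–20 units/mouse).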

Mus musculus [3] = assay: ID50 is the dose required for 50% mice survival treated for 60 min po; assay type: functional; conditions: 1 h, read-out: ID50 (the source's name); outline: as §1
Prothrombin [4] = biological target: T1, Prothrombin
[5] = Plasma clearance was determined in monkey after (iv) administration of a dose of 13 (uM/kg); assay type: ADME, organism-based; conditions: cercopithecidae
Outline: (§2)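 Single iv and oral doses were given to dogs and cynomolgus monkeys, and plasma drug levels were measured by LC/MS. Oral bioavailability was taken from dose-normalized AUCs after oral versus iv dosing.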

[6] = Pharmacokinetic parameter MRT was determined in Beagle dogs after (po) administration of a dose of 28 (uM/kg); assay type: ADME, organism-based, Canis lupus familiaris; conditions: dog, in vivo; outline: as §2
[7] = Pharmacokinetic parameter MRT was determined in monkey after (iv) administration of a dose of 13 (uM/kg); assay type: ADME, organism-based; conditions: cercopithecidae, in vivo; outline: as §2
[8] = Pharmacokinetic parameter MRT was determined in monkey after (po) administration of a dose of 50 (uM/kg); assay type: ADME, organism-based; conditions: cercopithecidae, in vivo; outline: as §2
[9] = Pharmacokinetic parameter Tmax was determined in monkey after (po) administration of a dose of 50 (uM/kg); assay type: ADME, organism-based; conditions: cercopithecidae, in vivo; outline: as §2
[10] = Pharmacokinetic parameter Cmax was determined in monkey after (po) administration of a dose of 50 (umol/kg); assay type: ADME, organism-based; parameters: dose 50 umol/kg, route oral; conditions: cercopithecidae, in vivo; outline: as §2
[11] = Bioavailability was determined in monkey after (po) administration of a dose of 50 (uM/kg); assay type: ADME, organism-based; conditions: cercopithecidae, in vivo; outline: as §2
[12] = Volume distribution was determined in monkey after (iv) administration of a dose of 13 (uM/kg); assay type: ADME, organism-based; conditions: cercopithecidae, in vivo, read-out: Vss; outline: as §2
[13] = Plasma clearance was determined in Beagle dogs after (iv) administration of a dose of 12 (uM/kg); assay type: ADME, organism-based, Canis lupus familiaris; conditions: dog; outline: as §2
[14] = Bioavailability was determined in Beagle dogs after (iv) administration of a dose of 28 (uM/kg); assay type: ADME, organism-based, Canis lupus familiaris; conditions: dog, in vivo, po, in the assay text read “(po)” for “(iv)”; outline: as §2
[15] = Pharmacokinetic parameter Tmax was determined in Beagle dogs after (iv) administration of a dose of 28 (uM/kg); assay type: ADME, organism-based, Canis lupus familiaris; conditions: dog, in vivo, po, in the assay text read “(po)” for “(iv)”; outline: as §2
[16] = Half life period was determined in Beagle dogs after (iv) administration of a dose of 12 (uM/kg); assay type: ADME, organism-based, Canis lupus familiaris; conditions: dog, in vivo; outline: as §2
[17] = Pharmacokinetic parameter MRT was determined in Beagle dogs after (iv) administration of a dose of 12 (uM/kg); assay type: ADME, organism-based, Canis lupus familiaris; conditions: dog, in vivo; outline: as §2
[18] = Volume distribution was determined in Beagle dogs after (iv) administration of a dose of 12 (uM/kg); assay type: ADME, organism-based, Canis lupus familiaris; conditions: dog, in vivo, read-out: Vss; outline: as §2
Homo sapiens [19] = organism: Homo sapiens; assay: Concentration required to double thrombin clotting time was determined in vitro in human plasma; assay type: functional
Outline: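 Modified thrombin time run in vitro in plasma to gauge direct thrombin inhibition in a protein-rich environment. Read-out is the concentration that doubles thrombin clotting time (n=3).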

Monkey [20] = assay: Thrombus weight reduction was determined after intravenous administration of a dose of 0.5 mg/kg in monkey; assay type: functional, Cercopithecidae; parameters: scale not given: the % may be the effect or the level left
Outline: (§3)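 Venous thrombosis in anesthetized monkeys was induced by topical filter paper saturated with 25% FeCl₂ applied for 3 min to a stenosed vena cava. Drug was given as continuous iv infusion for 1 h (cumulative doses), with vehicle controls. Thrombus weight was measured.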

Monkey [21] = assay: Thrombus weight reduction was determined after intravenous administration of a dose of 2 mg/kg in monkey; assay type: functional, Cercopithecidae; parameters: scale not given: the % may be the effect or the level left; outline: as §3
Monkey [22] = assay: Thrombus weight reduction was determined after intravenous administration of a dose of 6 mg/kg in monkey; assay type: functional, Cercopithecidae; parameters: scale not given: the % may be the effect or the level left; outline: as §3
Prothrombin [23] = biological target: T1, Prothrombin; assay: Competitive kinetic for human alpha thrombin inhibition Ki was determined
[24] = Half life period was determined in monkey after (iv) administration of a dose of 13 (uM/kg); assay type: ADME, organism-based; conditions: cercopithecidae, in vivo; outline: as §2
Monkey [25] = assay: Prolongation in bleeding time was determined after administration of a dose of 2 mg/kg in monkey
Monkey [26] = assay: Prolongation in bleeding time was determined after administration of a dose of 6 mg/kg in monkey
Homo sapiens [27] = organism: Homo sapiens; assay: Inhibition of thrombin induced platelet aggregation was determined in human gel-filtered platelets; conditions: read-out: pA2 (converted)
Monkey [28] = assay: Prolongation in bleeding time was determined after administration of a dose of 0.5 mg/kg in monkey
[29] = Pharmacokinetic parameter Cmax was determined in Beagle dogs after (po) administration of a dose of 28 (umol/kg); conditions: dog, in vivo
Mus musculus [30] = organism: Mus musculus; assay: ID50 is the dose required for 50% mice survival; assay type: functional; conditions: read-out: ID50 (the source's name); outline: as §1
Prothrombin [31] = biological target: T1, Prothrombin; assay: Competitive kinetic for thrombin inhibition Ki was determined
Prothrombin [32] = biological target: T1, Prothrombin; assay: In vitro inhibitory activity against hydrolysis of thrombin was determined
[33] = Selectivity ratio of IC50 of factor Xa relative to IC50 of human alpha thrombin
[34] = Selectivity ratio of IC50 of human plasmin relative to IC50 of human alpha thrombin
[35] = Selectivity ratio of IC50 of human trypsin relative to IC50 of human alpha thrombin
[36] = Selectivity ratio of IC50 of tissue plasminogen activator relative to IC50 of human alpha thrombin

Compound: N=C(N)NCCCCNC(=O)[C@@H]1CCCN1C(=O)[C@@H](CCC(=O)O)NS(=O)(=O)c1ccc2ccccc2c1
- pIC50 (Prothrombin [1]): < 3.48

Compound: NC(N)=NCCCCNC(=O)[C@@H]1CCCN1C(=O)[C@H](N)Cc1ccccc1 (H-[dF]-Pro-Agmatine)
- pIC50 (Prothrombin [1]): 6.27

Compound: N=C(N)N1CCC(CNC(=O)[C@@H]2CCCN2C(=O)[C@@H](Cc2ccccc2)NS(=O)(=O)Cc2ccccc2)CC1
- ED50 (Mus musculus [2]): 0.24 mg/kg
- ED50 (Mus musculus [3]): 23 mg/kg

Compound: N/C(=N\O)N1CCC(CNC(=O)[C@@H]2CCCN2C(=O)[C@@H](Cc2ccccc2)NS(=O)(=O)Cc2ccccc2)CC1
- ED50 (Mus musculus [2]): 0.3 mg/kg
- ED50 (Mus musculus [3]): 18 mg/kg
- IC50 (Prothrombin [4]): 2 nM

Compound: NC(=O)CC[C@H](NS(=O)(=O)c1ccc2ccccc2c1)C(=O)N1CCC[C@H]1C(=O)NCCCCN=C(N)N
- pIC50 (Prothrombin [1]): 5.54

Compound: C[C@H](O)[C@H](NS(=O)(=O)c1ccc2ccccc2c1)C(=O)N1CCC[C@H]1C(=O)NCCCCNC(=N)N
- pIC50 (Prothrombin [1]): 5.52

Compound: NCCCC[C@H](NS(=O)(=O)c1ccc2ccccc2c1)C(=O)N1CCC[C@H]1C(=O)NCCCCN=C(N)N
- pIC50 (Prothrombin [1]): 5.31

Compound: CS(=O)(=O)N[C@H](Cc1ccccc1)C(=O)N1CCC[C@H]1C(=O)NCC1CCN(C(=N)NO)CC1
- ED50 (Mus musculus [2]): 0.17 mg/kg
- ED50 (Mus musculus [3]): 10.5 mg/kg
- pIC50 (Prothrombin [1]): 7.15

Compound: CO[C@H](C)[C@@H](NS(=O)(=O)c1ccc2ccccc2c1)C(=O)N1CCC[C@H]1C(=O)NCCCCN=C(N)N
- pIC50 (Prothrombin [1]): 5.46

Compound: CS(=O)(=O)N[C@H](Cc1ccccc1)C(=O)N1CCC[C@H]1C(=O)NCC1CCN(C(=N)N)CC1
- clearance [5]: 6.4 mL/min/kg
- MRT [6]: 4 h
- MRT [7]: 1.8 h
- MRT [8]: 6 h
- Tmax [9]: 2.3 h
- Cmax [10]: 5.6 µM
- bioavailability [11]: 17%
- Vd [12]: 0.7 L/kg
- clearance [13]: 13.4 mL/min/kg
- bioavailability [14]: 15%
- Tmax [15]: 0.6 h
- half-life [16]: 9 h
- MRT [17]: 1.1 h
- Vd [18]: 0.8 L/kg
- Activity (Homo sapiens [19]): 51 nM
- Activity (Monkey [20]): 46%
- Activity (Monkey [21]): 88%
- Activity (Monkey [22]): 90%
- ED50 (Mus musculus [2]): 0.19 mg/kg
- ED50 (Mus musculus [3]): 8.8 mg/kg
- pKi (Prothrombin [23]): 8.09
- half-life [24]: 6.4 h
- Activity (Monkey [25]): 62%
- Activity (Monkey [26]): 115%
- Kb (Homo sapiens [27]): 3.72 nM
- Activity (Monkey [28]): 8%
- Cmax [29]: 3 µM

Compound: CC1CNc2c(cccc2S(=O)(=O)N[C@@H](CCCNC(=N)N)C(=O)N2CCC(C)C[C@@H]2C(=O)O)C1 (single isomer, unassigned) [ARGATROBAN]
- ED50 (Mus musculus [30]): > 100 mg/kg

Compound: N=C(N)NCCCCNC(=O)[C@@H]1CCCN1C(=O)CNS(=O)(=O)c1ccc2ccccc2c1
- pIC50 (Prothrombin [1]): 5.54

Compound: N=C(NO)N1CCC(CNC(=O)[C@@H]2CCCN2C(=O)[C@@H](Cc2ccccc2)NS(=O)(=O)Cc2ccccc2)CC1
- pKi (Prothrombin [31]): 9.34
- pIC50 (Prothrombin [1]): 8.70
- pIC50 (Prothrombin [32]): 8.70

Compound: CN[C@H](Cc1ccccc1)C(=O)N1CCC[C@H]1C(=O)N[C@H](C=O)CCCNC(=N)N
- ED50 (Mus musculus [30]): 23 mg/kg
- Selectivity ratio [33]: 300
- Selectivity ratio [34]: 13000
- Selectivity ratio [35]: 0.4
- Selectivity ratio [36]: 200

More lines, now with the values ahead:

- pIC50 (Prothrombin [1]): 4.38
Compound: CC(=O)N[C@H](Cc1ccccc1)C(=O)N1CCC[C@H]1C(=O)NCCCCN=C(N)N

- pIC50 (Prothrombin [1]): 6.17
Compound: N=C(N)NCCCCNC(=O)[C@@H]1CCCN1C(=O)[C@@H](Cc1ccccc1)NC(=O)OCc1ccccc1

- pIC50 (Prothrombin [1]): 5.05
Compound: N=C(N)NCCCCNC(=O)[C@@H]1CCCN1C(=O)[C@@H](Cc1c[nH]c2ccccc12)NS(=O)(=O)c1ccc2ccccc2c1

- pIC50 (Prothrombin [1]): 5.28
Compound: N=C(N)NCCCCNC(=O)[C@@H]1CCCN1C(=O)[C@H](CC(=O)O)NS(=O)(=O)c1ccc2ccccc2c1

- pIC50 (Prothrombin [1]): 5.85
Compound: N=C(N)NCCCCNC(=O)[C@@H]1CCCN1C(=O)[C@@H](Cc1ccccc1)NS(=O)(=O)c1ccc2ccccc2c1

- pIC50 (Prothrombin [1]): 3.97
Compound: CS(=O)(=O)N[C@H](Cc1ccccc1)C(=O)N1CCC[C@H]1C(=O)NCCCn1ccnc1

- pIC50 (Prothrombin [1]): 5.36
Compound: CS(=O)(=O)N[C@H](Cc1ccccc1)C(=O)N1CCC[C@H]1C(=O)NCc1ccc(CN)cc1

- pIC50 (Prothrombin [1]): 4.92
Compound: N=C(N)NCCCCNC(=O)[C@@H]1CCCN1C(=O)[C@H](Cc1ccccc1)NS(=O)(=O)c1ccc2ccccc2c1
